How the values were obtained:
[1] = system: Raji; assay: Survival of Raji cells at 32 nmol by trypan blue staining method; format: functional, Homo sapiens
Outline: (§1)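 Raji cells (EBV genome-carrying, non-producer) grown to 10⁶ cells/mL, centrifuged, resuspended in RPMI 1640 with 10% FCS, 4 mM n-butyric acid and 32 pmol TPA (20 ng/mL), plus test compound in DMSO (32, 16, 3.2 or 0.32 nmol; 1000–10 mol ratio/TPA). Incubated 37 °C, 48 h; viability counted by hemocytometer with Trypan Blue; ≥60% survival required.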

[2] = system: Raji; assay: Survival of Raji cells at 0.32 nmol by trypan blue staining method; format: functional, Homo sapiens; outline: as §1
[3] = system: Human gammaherpesvirus 4; assay: TPA-induced EBV early antigen activation in Raji cells at 3.2 nmol relative to control
[4] = system: Human gammaherpesvirus 4; assay: TPA-induced EBV early antigen activation in Raji cells at 16 nmol relative to control
[5] = system: Human gammaherpesvirus 4; assay: TPA-induced EBV early antigen activation in Raji cells at 32 nmol relative to control
[6] = system: Raji; assay: Survival of Raji cells at 16 nmol by trypan blue staining method; format: functional, Homo sapiens; outline: as §1
[7] = system: Human gammaherpesvirus 4; assay: TPA-induced EBV early antigen activation in Raji cells at 0.32 nmol relative to control
[8] = system: Raji; assay: Survival of Raji cells at 3.2 nmol by trypan blue staining method; format: functional, Homo sapiens; outline: as §1
[9] = species: Mus musculus; assay: Inhibition of TPA-induced skin tumor in SENCAR mouse assessed as reduction of skin papilloma at 85 nmol after 20 weeks; format: functional; set-up: scale not given: the % may be the effect or the level left

SMILES | Survival [1] | Survival [2] | EBV-EA activation [3] | EBV-EA activation [4] | EBV-EA activation [5] | Survival [6] | EBV-EA activation [7] | Survival [8] | Activity [9]
COc1ccc(C/C=C/c2ccccc2)c(OCC=C(C)C)c1 | 70% | >80% | 67.8% | 29.9% | 0% | >80% | 91.7% | >80% | 
COc1ccc(C/C=C/c2ccccc2)c(OCC=C(C)C)c1O | 70% | >80% | 64.5% | 27.6% | 0% | >80% | 90.6% | >80% | 
COc1c(C/C=C/c2ccccc2)ccc(OCC=C(C)C)c1OCC=C(C)C | 70% | >80% | 64.5% | 22.6% | 0% | >80% | 88.9% | >80% | 30%
COc1ccc(C/C=C/c2ccccc2)c(OC)c1OC | 60% | >80% | 76.6% | 41.5% | 14.2% | >80% | 100% | >80% | 
COc1c(O)ccc(C/C=C/c2ccccc2)c1OC | 60% | >80% | 74% | 44.3% | 12.5% | >80% | 100% | >80% | 
COc1c(C/C=C/c2ccccc2)cc(C/C=C/c2ccccc2)c(OC)c1OC | 60% | >80% | 75.2% | 39.8% | 12.6% | >80% | 100% | >80% | 
COc1ccc(C/C=C/c2ccccc2)c(O)c1 | 60% | >80% | 73.7% | 45.1% | 20.7% | >80% | 100% | >80% | 
COc1cccc(O)c1C/C=C/c1ccccc1 | 60% | >80% | 70.5% | 43.7% | 18.3% | >80% | 100% | >80% | 
COc1ccc(C/C=C/c2ccccc2)c(O)c1O | 60% | >80% | 71.5% | 42.5% | 10.8% | >80% | 100% | >80% | 
COc1cc(/C=C/Cc2ccc(OC)c(O)c2OCC=C(C)C)ccc1O | 70% | >80% | 63.2% | 27.8% | 0% | >80% | 88.1% | >80% | 
COc1cc(/C=C/Cc2ccc(O)c(O)c2OC)ccc1OC(C)=O | 60% | >80% | 74% | 36.1% | 9.4% | >80% | 100% | >80% | 
COc1cc(/C=C/Cc2ccc(OC)c(OCC=C(C)C)c2O)ccc1O | 70% | >80% | 64.2% | 28.3% | 0% | >80% | 87.1% | >80% | 
COc1c(C/C=C/c2ccccc2)ccc(O)c1C/C=C/c1ccccc1 | 60% | >80% | 68.2% | 41.5% | 12.8% | >80% | 100% | >80% | 
COc1cc(/C=C/C(=O)CC(=O)/C=C/c2ccc(O)c(OC)c2)ccc1O [CURCUMIN] | 60% | >80% | 81.7% | 22.8% | 0% | >80% | 100% | >80% | 
